Series [1] relates to RAW264.7. Description: Antiinflammatory activity in mouse RAW264.7 cells assessed as inhibition of LPS-induced NO production at 0.8 to 3.1 uM measured after 24 hrs by griess reagent based assay. The class given is functional, cell-based. In outline: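 Murine RAW 264.7 macrophages, 1 × 10^5/well, 4 h settling, then LPS (1.0 μg/mL) for 24 h. Medium was swapped for test solutions (0.8–3.1 μM or 2.3–9.2 μM), or DXM 254.8 μM as positive control, for another 24 h. Secreted NO was measured by Griess assay; TNF-α and IL-6 by ELISA. Run in triplicate, mean ± SD.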
(In general: The Griess reaction detects nitrite, a stable product of nitric oxide.)

Series [2] concerns MDA-MB-231. Description: Induction of mitochondrial membrane potential loss in human MDA-MB-231 cells assessed as cell population with intact mitochondrial membrane potential by measuring red fluorescence at 8.6 uM incubated for 48 hrs by JC1 staining based flow cytometric analysis (reference value: 92.04%). The format is functional. In outline:
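MDA-MB-231 cells in DMEM/10% FBS exposed 48 h to 0, 8.6, 12.4 or 17.3 μM. Harvested cells stained with JC-1 for 15 min in the dark, then analysed by flow cytometry. Excitation 488 nm; green emission read at 525 nm, red at 590 nm. Output given as percent green-to-red fluorescence intensity ratio. Triplicate, mean ± SD.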
On the technique in general: Flow cytometry measures light scatter and fluorescence of single cells or particles in a stream.

A short description of series [3]: Cytotoxicity against mouse RAW264.7 cells assessed as reduction in cell viability incubated for 24 hrs by MTT assay. The format is cell-based. The following applies: read-out: MNCC. In outline: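 MTT viability assay: RAW 264.7 cells seeded at 2.5 × 10^4 cells/well, cultured 12 h, then given five concentrations from serial dilution (up to 6.2 or 9.2 μM; final DMSO <1%) for 24 h. Viability was calculated relative to untreated blank control; n = 3, mean ± SD.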
A general note: Formazan colour is commonly taken as a measure of viable cells.

Series [4] relates to MDA-MB-231. Description: Induction of cell cycle arrest in human MDA-MB-231 cells assessed as accumulation of cells at S phase at 17.3 uM incubated for 48 hrs by PI/RNase staining based flow cytometric analysis (reference value: 39.2%). The class given is functional. Summed up: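 Cell-cycle analysis: MDA-MB-231 cells were preincubated 24 h, then treated with 8.6, 12.4 or 17.3 μM for 48 h. Cells were pelleted, fixed in 75% ethanol at −20 °C overnight, and stained with PI/RNase for 15 min in the dark at ambient temperature. About 10 000 cells per well were analyzed by flow cytometry for DNA content.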

Active and inactive are the calls of the source. The rule behind the calls is not given here.

Take `CC(C)=CCc1c2c(c(O)c3c(=O)cc(-c4ccc(O)cc4)oc13)C=CC(C)(C)O2` [LAXIFOLIN]: the inhibition result in series [1] is “Active”. For the same compound, the Activity in series [2] is recorded as 83.51%; in series [4], 26.8%. Also, the MNTC at 24 h in series [3] was found to be 3.1 µM.

Source of the values: ChEMBL document CHEMBL4414566, “Cytotoxicity and Anti-inflammatory Properties of Apigenin-Derived Isolaxifolin” (J Nat Prod, 2019).
